The source made the active and inactive calls. The calls are words filed in the database; no cut-off is given here.
Key:
[1] = Down regulation of NFkappaB p65 expression in LPS/IFNgamma-induced mouse RAW264.7 cells at 10 uM incubated for 20 hrs followed by LPS/IFNgamma stimulation and measured after 4 hrs by Western blot analysis; settings: raw264.7, 24 h
Outline: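 RAW264.7 cells treated and NF-κB p65 protein measured by western blot with p65 antibody (1:2500), β-actin loading control, HRP secondary and chemiluminescent detection.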

[2] = molecular target: T1, Protein cereblon/Histone deacetylase 3 (Mus musculus) (UniProt O88895+Q8C7D2); experiment: Protac activity at CRBN/HDAC3 in mouse RAW264.7 cells assessed as induction of HDAC3 degradation at 10 to 100 uM measured after 24 hrs by Western blot analysis; assay type: cell-based; settings: dose 10-100 µM
Outline: (§1)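 RAW264.7 macrophages exposed to 1–100 µM for HDAC1/2/3 level assessment. Protein read by western blot: lysis, BCA, Bis-Tris SDS-PAGE, PVDF, overnight 4 °C primary antibodies (HDAC1, 2, 3 at 1:2000; β-actin 1:10000), HRP secondaries, chemiluminescence.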

[3] = Cytotoxicity against mouse RAW264.7 cells assessed as cell survival up to 10 uM measured after 24 hrs by MTS assay relative to control; assay type: cell-based; settings: read-out: Survival
Outline: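 RAW264.7 macrophages (ATCC, passage 5–16) grown in DMEM GlutaMAX with 10% heated FBS at 37 °C, 5% CO2. Cells seeded at 25,000 cells/cm2 and treated the next day in fresh medium with compound up to 10 μM for 24 h at 37 °C. CellTiter 96 AQueous One (MTS) reagent added for 2 h at 37 °C in the dark, absorbance read at 490 nm, expressed as % of control.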

[4] = molecular target: T2, Protein cereblon/Histone deacetylase 1 (Mus musculus) (UniProt O09106+Q8C7D2); experiment: Protac activity at CRBN/HDAC1 in mouse RAW264.7 cells assessed as induction of HDAC1 degradation at 30 to 100 uM measured after 24 hrs by Western blot analysis; assay type: cell-based; settings: dose 30-100 µM; outline: as §1
T2 sequence (O09106 whole entry, looked up, one chain of several): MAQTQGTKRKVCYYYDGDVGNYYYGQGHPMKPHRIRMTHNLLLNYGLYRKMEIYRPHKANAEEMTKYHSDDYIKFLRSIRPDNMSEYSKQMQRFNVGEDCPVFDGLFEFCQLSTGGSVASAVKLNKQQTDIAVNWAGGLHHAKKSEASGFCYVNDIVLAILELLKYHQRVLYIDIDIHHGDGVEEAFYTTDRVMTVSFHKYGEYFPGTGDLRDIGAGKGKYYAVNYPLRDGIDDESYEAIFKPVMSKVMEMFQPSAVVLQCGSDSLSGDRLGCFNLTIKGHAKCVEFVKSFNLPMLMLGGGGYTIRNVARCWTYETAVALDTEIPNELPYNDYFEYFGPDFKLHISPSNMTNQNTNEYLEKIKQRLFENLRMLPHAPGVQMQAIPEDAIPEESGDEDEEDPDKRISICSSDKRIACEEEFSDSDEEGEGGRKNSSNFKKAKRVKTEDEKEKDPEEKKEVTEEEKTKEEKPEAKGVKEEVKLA

[5] = molecular target: T3, Protein cereblon/Histone deacetylase 2 (Mus musculus) (UniProt P70288+Q8C7D2); experiment: Protac activity at CRBN/HDAC2 in mouse RAW264.7 cells assessed as induction of HDAC2 degradation at 100 uM measured after 24 hrs by Western blot analysis; assay type: cell-based; outline: as §1
T3 sequence (P70288 whole entry, looked up, one chain of several): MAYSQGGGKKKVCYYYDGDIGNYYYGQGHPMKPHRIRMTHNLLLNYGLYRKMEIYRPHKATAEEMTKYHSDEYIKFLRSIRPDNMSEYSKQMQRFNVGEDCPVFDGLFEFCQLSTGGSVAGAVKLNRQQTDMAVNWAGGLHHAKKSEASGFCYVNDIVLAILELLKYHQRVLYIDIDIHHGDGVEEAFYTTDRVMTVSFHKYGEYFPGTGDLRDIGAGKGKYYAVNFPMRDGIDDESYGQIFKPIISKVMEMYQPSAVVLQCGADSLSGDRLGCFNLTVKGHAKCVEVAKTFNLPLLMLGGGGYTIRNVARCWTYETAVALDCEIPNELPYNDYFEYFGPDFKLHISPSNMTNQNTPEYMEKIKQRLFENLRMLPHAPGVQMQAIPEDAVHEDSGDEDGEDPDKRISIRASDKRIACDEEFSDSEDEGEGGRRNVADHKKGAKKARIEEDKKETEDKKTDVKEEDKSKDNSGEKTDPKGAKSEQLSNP

Histone deacetylase 2 = Histone deacetylase 2 (Homo sapiens, UniProt Q92769); experiment: Inhibition of recombinant human full-length C-terminal FLAG-tagged HDAC2 expressed in baculovirus infected Sf9 insect cells using Boc-Lys(epsilon-Ac)-AMC as substrate measured after 90 mins by fluorescence assay
Histone deacetylase 2, sequence (Q92769 whole entry): as the sequence (P70288 whole entry, looked up, one chain of several) above, with A289V, P477T, A480T counted along it

[6] = molecular target: T2, Protein cereblon/Histone deacetylase 1 (Mus musculus); experiment: Protac activity at CRBN/HDAC1 in mouse RAW264.7 cells assessed as induction of HDAC1 degradation at 10 uM by Western blot analysis; assay type: cell-based
Outline: (§2)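 RAW264.7 macrophages treated at 10 µM. Cells lysed in ice-cold HEPES/MgCl2/EDTA/0.5% Triton X-100 with protease inhibitors, protein by BCA, 4–12% Bis-Tris SDS-PAGE, PVDF transfer. Probed with HDAC1, HDAC2 or HDAC3 antibodies (1:2000) and β-actin, then HRP secondary and chemiluminescence. Bands quantified by densitometry as fold of untreated control, mean ± SD of 2 independent experiments.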

[7] = molecular target: T1, Protein cereblon/Histone deacetylase 3 (Mus musculus); experiment: Protac activity at CRBN/HDAC3 in mouse RAW264.7 cells assessed as induction of HDAC3 degradation at 10 uM by Western blot analysis; assay type: cell-based; outline: as §2
Histone deacetylase 1 = Histone deacetylase 1 (Homo sapiens, UniProt Q13547); experiment: Inhibition of recombinant human C-terminal His/FLAG-tagged HDAC1 (1 to 482 residues) expressed in Sf9 insect cells using Boc-Lys(epsilon-Ac)-AMC as substrate measured after 90 mins by fluorescence assay
Histone deacetylase 1, sequence (Q13547 whole entry, the tested form may be a part): as the sequence (O09106 whole entry, looked up, one chain of several) above, with K8R, E399D, D424E counted along it

[8] = molecular target: Protein cereblon/Histone deacetylase 3 (Homo sapiens) (UniProt O15379+Q96SW2); experiment: Protac activity at CRBN/HDAC3 in human A549 cells assessed as induction of HDAC3 degradation up to 50 uM by Western blot analysis; assay type: cell-based; settings: dose microM <=50
Protein cereblon/Histone deacetylase 3 (Homo sapiens), sequence (O15379 whole entry, looked up, the tested form may be a part): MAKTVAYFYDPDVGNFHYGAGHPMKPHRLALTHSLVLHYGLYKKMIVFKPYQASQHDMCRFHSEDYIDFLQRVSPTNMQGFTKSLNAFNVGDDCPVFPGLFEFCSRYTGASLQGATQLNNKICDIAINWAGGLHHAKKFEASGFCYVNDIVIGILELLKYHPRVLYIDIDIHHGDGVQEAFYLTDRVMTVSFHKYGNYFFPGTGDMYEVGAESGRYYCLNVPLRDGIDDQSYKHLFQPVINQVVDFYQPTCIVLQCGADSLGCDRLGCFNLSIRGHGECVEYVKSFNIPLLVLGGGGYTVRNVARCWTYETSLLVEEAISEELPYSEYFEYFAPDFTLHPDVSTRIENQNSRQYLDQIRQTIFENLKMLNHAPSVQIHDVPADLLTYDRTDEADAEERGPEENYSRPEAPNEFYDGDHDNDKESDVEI
Protein cereblon/Histone deacetylase 3 (Homo sapiens), sequence (Q96SW2 whole entry, looked up, the tested form may be a part): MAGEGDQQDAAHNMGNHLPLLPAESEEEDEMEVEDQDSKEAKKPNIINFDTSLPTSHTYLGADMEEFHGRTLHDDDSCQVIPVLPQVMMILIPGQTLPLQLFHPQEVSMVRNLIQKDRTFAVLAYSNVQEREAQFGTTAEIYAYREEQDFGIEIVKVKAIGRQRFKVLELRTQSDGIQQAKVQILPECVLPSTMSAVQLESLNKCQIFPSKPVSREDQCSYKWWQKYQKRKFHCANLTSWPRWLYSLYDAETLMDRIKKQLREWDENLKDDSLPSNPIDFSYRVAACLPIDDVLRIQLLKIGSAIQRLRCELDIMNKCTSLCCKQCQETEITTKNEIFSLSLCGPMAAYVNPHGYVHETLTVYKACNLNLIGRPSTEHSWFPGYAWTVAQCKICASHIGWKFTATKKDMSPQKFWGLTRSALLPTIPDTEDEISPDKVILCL

[9] = molecular target: Histone deacetylase 3/Nuclear receptor corepressor 2 (HDAC3/NCoR2) (Homo sapiens, UniProt O15379); experiment: Inhibition of human recombinant C-terminal His-tagged HDAC3 (1 to 428 residues)/N-terminal GST-tagged NCOR2 (395 to 489 residues) expressed in baculovirus infected Sf9 insect cells using Boc-Lys(epsilon-Ac)-AMC as substrate measured after 90 mins by fluorescence assay
Histone deacetylase 3/Nuclear receptor corepressor 2 (HDAC3/NCoR2), sequence (O15379 whole entry, the tested form may be a part): as the sequence (O15379 whole entry, looked up, the tested form may be a part) above
Histone deacetylase 3/Nuclear receptor corepressor 2 (HDAC3/NCoR2), sequence (Q9Y618 whole entry, further chain, the tested form may be a part): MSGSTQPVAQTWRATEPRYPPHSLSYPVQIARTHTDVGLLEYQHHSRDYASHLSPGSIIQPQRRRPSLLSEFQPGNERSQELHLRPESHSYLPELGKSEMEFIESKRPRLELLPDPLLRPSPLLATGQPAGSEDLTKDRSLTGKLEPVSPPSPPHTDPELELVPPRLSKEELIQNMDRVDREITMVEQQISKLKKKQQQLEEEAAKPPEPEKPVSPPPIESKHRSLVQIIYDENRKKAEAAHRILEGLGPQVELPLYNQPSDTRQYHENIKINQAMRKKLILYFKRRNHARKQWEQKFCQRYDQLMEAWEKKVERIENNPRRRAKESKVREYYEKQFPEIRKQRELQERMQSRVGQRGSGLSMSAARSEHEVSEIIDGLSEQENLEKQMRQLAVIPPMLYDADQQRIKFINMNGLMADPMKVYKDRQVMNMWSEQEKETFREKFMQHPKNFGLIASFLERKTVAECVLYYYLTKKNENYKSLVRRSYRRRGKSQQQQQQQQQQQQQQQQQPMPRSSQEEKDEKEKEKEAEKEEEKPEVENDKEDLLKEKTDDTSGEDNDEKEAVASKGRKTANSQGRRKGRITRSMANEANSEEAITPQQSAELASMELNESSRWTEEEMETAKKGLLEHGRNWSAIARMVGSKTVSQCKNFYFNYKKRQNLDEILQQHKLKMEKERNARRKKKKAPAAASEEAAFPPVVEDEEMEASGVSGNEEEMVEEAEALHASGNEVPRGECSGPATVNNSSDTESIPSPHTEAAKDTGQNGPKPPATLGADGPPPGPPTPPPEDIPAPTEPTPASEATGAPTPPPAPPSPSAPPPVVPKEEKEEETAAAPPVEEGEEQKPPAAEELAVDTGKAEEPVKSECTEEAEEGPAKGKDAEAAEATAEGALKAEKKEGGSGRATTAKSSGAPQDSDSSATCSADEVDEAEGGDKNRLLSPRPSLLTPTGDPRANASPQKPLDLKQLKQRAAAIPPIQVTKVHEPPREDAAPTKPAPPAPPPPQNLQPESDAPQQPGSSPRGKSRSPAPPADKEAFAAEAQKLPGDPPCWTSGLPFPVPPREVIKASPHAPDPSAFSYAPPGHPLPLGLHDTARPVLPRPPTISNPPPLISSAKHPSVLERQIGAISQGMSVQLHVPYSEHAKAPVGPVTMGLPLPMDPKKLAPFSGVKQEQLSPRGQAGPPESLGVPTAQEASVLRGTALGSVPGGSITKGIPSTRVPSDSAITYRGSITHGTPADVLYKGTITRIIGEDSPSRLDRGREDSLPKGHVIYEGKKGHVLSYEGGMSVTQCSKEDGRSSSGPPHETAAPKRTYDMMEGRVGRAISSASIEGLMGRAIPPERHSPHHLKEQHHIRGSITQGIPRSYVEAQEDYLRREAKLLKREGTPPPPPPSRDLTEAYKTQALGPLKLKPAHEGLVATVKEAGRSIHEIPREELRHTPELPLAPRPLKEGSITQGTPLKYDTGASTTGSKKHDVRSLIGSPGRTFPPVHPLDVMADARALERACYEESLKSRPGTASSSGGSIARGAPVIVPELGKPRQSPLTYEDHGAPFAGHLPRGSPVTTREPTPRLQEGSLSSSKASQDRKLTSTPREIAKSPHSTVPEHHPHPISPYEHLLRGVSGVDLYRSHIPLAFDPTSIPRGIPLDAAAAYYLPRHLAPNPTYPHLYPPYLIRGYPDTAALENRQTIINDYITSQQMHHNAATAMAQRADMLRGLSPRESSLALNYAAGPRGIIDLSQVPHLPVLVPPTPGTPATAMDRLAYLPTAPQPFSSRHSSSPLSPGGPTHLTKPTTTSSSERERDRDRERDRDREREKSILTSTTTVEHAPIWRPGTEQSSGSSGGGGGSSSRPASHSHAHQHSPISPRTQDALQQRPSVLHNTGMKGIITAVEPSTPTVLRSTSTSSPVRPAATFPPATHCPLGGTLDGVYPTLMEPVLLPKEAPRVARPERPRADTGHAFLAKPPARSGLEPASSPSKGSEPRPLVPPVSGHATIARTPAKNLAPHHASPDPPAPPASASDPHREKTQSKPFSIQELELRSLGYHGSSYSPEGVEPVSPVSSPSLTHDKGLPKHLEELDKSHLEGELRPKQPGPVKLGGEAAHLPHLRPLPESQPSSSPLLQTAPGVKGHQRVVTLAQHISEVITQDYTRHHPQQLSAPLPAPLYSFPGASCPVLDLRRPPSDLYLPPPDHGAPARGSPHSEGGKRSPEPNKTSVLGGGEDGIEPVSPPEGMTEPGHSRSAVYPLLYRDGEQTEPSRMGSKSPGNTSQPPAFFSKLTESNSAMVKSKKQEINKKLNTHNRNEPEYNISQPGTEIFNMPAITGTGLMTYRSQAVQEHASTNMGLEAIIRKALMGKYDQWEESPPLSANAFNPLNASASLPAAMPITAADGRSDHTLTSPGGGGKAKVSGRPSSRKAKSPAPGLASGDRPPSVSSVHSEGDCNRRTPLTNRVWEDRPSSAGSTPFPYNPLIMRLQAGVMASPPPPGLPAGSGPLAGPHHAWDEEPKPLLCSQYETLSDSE
Outline: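 Incubated with inhibitor dilutions (in 10% DMSO/buffer) and Boc-Lys(ε-Ac)-AMC, 90 min at 37 °C. Stopped with trypsin plus 200 µM vorinostat, 30 min at 37 °C.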

RAW264.7 [10] = experiment: Cytotoxicity against mouse RAW264.7 cells assessed as reduction in cell proliferation at 3 uM measured after 24 hrs by MTS assay relative to control; assay type: cell-based; set-up: scale not given: the % may be the effect or the level left; settings: raw264.7, 24 h
Outline: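 RAW264.7 cells (passage 5–16, DMEM GlutaMAX with 10% heated FBS, 37 °C, 5% CO2) seeded at 25,000 cells/cm2. Next day, medium swapped for fresh medium containing compound. After 24h, CellTiter 96 AQueous One (MTS) added, 2h at 37 °C in dark. Absorbance read at 490 nm and expressed as % of control.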

[11] = molecular target: T1, Protein cereblon/Histone deacetylase 3 (Mus musculus); experiment: Protac activity at CRBN/HDAC3 in mouse RAW264.7 cells assessed as induction of HDAC3 degradation at 10 uM measured after 24 hrs in presence of CRBN ligand pomalidomide by Western blot analysis; assay type: cell-based
Outline: (§3)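 RAW264.7 cells pre-treated 1h with pomalidomide or CI994 (competitor), then the PROTAC added for 24h combined treatment. Control cells received competitor alone for 25h. HDAC3 measured by western blot, quantified as fold of untreated control, mean ± SD of 2 independent experiments.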

RAW264.7 [12] = experiment: Effect on LPS/IFNgamma-induced IL-10 mRNA expression in mouse RAW264.7 cells at 1 uM incubated for 20 hrs followed by LPS/IFNgamma stimulation and measured after 4 hrs by RT-qPCR analysis; assay type: functional, cell-based; settings: time 24.0 hrs
Outline: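 RAW264.7 macrophages treated for 24h, with LPS/IFNγ stimulation during the final 4h. Vehicle cells received a proportional DMSO dilution. Total RNA isolated from DPBS-washed cells and IL-10 transcription measured by RT-qPCR. Mean ± SD of 2–3 independent experiments.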

[13] = molecular target: T1, Protein cereblon/Histone deacetylase 3 (Mus musculus); experiment: Protac activity at CRBN/HDAC3 in mouse RAW264.7 cells assessed as increase of H3K27 acetylation at 10 uM measured after 24 hrs by Western blot analysis; assay type: cell-based
Outline: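 RAW264.7 macrophages treated for 24h. H3K27 acetylation measured by western blot with acH3K27 antibody (1:1000), HRP detection. Bands quantified as fold of untreated control, mean ± SD of 2 independent experiments.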

[14] = molecular target: T2, Protein cereblon/Histone deacetylase 1 (Mus musculus); experiment: Protac activity at CRBN/HDAC1 in mouse RAW264.7 cells assessed as induction of HDAC1 degradation at 0.01 to 10 uM measured after 24 hrs by Western blot analysis; assay type: cell-based; settings: dose 0.01-10 µM
[15] = molecular target: T1, Protein cereblon/Histone deacetylase 3 (Mus musculus); experiment: Protac activity at CRBN/HDAC3 in mouse RAW264.7 cells assessed as induction of HDAC3 degradation at 10 uM measured after 24 hrs in presence of proteasome inhibitor bortezomib by Western blot analysis; assay type: cell-based
Outline: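 RAW264.7 macrophages treated 24h with bortezomib, the PROTAC, or both together. HDAC3 measured by western blot, quantified as fold of untreated control, mean ± SD of 2 independent experiments.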

[16] = molecular target: T1, Protein cereblon/Histone deacetylase 3 (Mus musculus); experiment: Protac activity at CRBN/HDAC3 in mouse RAW264.7 cells assessed as induction of HDAC3 degradation at 10 uM measured after 24 hrs in presence of HDAC ligand CI994 by Western blot analysis; assay type: cell-based; outline: as §3
[17] = molecular target: T4, Protein cereblon/Histone deacetylase 3 (Mus musculus, UniProt O88895+Q8C7D2); experiment: Protac activity at CRBN/HDAC3 in mouse RAW264.7 cells assessed as induction of HDAC3 degradation measured after 24 hrs by Western blot analysis; assay type: cell-based
T4 sequence (O88895 whole entry): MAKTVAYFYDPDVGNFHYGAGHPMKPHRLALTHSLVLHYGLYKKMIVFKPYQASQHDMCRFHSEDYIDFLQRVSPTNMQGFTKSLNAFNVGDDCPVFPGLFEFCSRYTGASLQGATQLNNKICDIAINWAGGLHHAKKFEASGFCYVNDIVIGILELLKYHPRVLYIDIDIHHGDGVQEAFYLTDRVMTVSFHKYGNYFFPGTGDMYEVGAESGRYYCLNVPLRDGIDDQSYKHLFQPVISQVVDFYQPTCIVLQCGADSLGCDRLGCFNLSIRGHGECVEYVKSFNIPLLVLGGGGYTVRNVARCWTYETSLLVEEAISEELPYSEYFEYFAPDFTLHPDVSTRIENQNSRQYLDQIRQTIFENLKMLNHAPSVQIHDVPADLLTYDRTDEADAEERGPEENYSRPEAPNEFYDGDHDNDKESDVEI
T4 sequence (Q8C7D2 whole entry): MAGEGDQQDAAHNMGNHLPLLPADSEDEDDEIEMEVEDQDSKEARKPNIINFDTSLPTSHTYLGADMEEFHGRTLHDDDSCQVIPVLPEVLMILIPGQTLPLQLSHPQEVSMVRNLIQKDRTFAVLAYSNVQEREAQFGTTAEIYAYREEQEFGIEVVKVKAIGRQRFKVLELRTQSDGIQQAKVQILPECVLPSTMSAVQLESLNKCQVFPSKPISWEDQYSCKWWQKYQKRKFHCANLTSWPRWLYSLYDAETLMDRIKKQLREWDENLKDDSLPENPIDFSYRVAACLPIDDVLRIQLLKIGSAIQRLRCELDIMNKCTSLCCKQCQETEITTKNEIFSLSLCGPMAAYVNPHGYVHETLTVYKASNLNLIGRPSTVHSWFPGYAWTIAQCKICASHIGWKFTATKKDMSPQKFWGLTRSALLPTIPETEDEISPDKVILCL
Outline: (§4)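 RAW264.7 cells treated across 0.001–30 µM. Lysates blotted as standard, but membranes blocked in Odyssey buffer and probed with IRDye 680RD anti-mouse and 800CW anti-rabbit secondaries (1:10000). Bands imaged on a fluorescence scanner and quantified to derive DC50 (50% degradation concentration), expressed as percentage of untreated control, mean ± SD of 2–3 independent experiments.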

[18] = molecular target: T1, Protein cereblon/Histone deacetylase 3 (Mus musculus); experiment: Protac activity at CRBN/HDAC3 in mouse RAW264.7 cells assessed as induction of HDAC3 degradation at 10 uM measured after 6 to 48 hrs by Western blot analysis; assay type: cell-based; settings: time 6-48 hrs
Outline: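 RAW264.7 macrophages treated for the indicated times. HDAC3 level measured by western blot against β-actin. Bands quantified as fold of untreated control, mean ± SD of 2 independent experiments.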

[19] = molecular target: T3, Protein cereblon/Histone deacetylase 2 (Mus musculus); experiment: Protac activity at CRBN/HDAC2 in mouse RAW264.7 cells assessed as induction of HDAC2 degradation at 0.01 to 10 uM measured after 24 hrs by Western blot analysis; assay type: cell-based; settings: dose 0.01-10 µM; outline: as §4

SMILES	Activity [1]	viability at 24 h [3] [%]	IC50 (Histone deacetylase 2) [µM]	Activity [6]	Activity [7]	IC50 (Histone deacetylase 1) [µM]	IC50 [9] [µM]	also measured
Nc1cccc2c1C(=O)N(C1CCC(=O)NC1=O)C2=O (stereo unspecified) [POMALIDOMIDE]	Toxic	–	–	–	–	–	–	–
Nc1ccccc1NC(=O)c1ccc(NC(=O)CCCCNC(=O)CNc2cccc3c2C(=O)N(C2CCC(=O)NC2=O)C3=O)cc1 (stereo unspecified)	–	> 80	0.62	inactive	Active	0.29	0.52	Activity [2]: Active; Activity [4]: Active; Activity [5]: Active; Activity [8]: inactive
CC(=O)Nc1ccc(C(=O)Nc2ccccc2N)cc1 [TACEDINALINE]	–	–	–	–	–	–	–	Activity (RAW264.7 [10]): 30%
Nc1cc(F)ccc1NC(=O)c1ccc(NC(=O)CCCCNC(=O)CNc2cccc3c2C(=O)N(C2CCC(=O)NC2=O)C3=O)cc1 (stereo unspecified)	Toxic	–	4.2	–	–	3.6	1.1	Activity [11]: inactive; Activity (RAW264.7 [12]): inactive; Activity [13]: Active; Activity [14]: inactive; Activity [15]: inactive; Activity [16]: inactive; DC50 [17]: 0.32 µM; Activity [18]: Active; Activity [19]: inactive
Nc1ccccc1NC(=O)c1ccc(NC(=O)CCCNC(=O)CNc2cccc3c2C(=O)N(C2CCC(=O)NC2=O)C3=O)cc1 (stereo unspecified)	–	> 80	1.5	inactive	inactive	0.32	0.56	–

Source: ChEMBL document CHEMBL4706593, “Induced protein degradation of histone deacetylases 3 (HDAC3) by proteolysis targeting chimera (PROTAC)” (Eur J Med Chem, 2020)
